# Assay results from ChEMBL document CHEMBL5252546, “Salutaxel, a Conjugate of Docetaxel and a Muramyl Dipeptide (MDP) Analogue, Acts as Multifunctional Prodrug That Inhibits Tumor Growth and Metastasis” (J Med Chem, 2018).
# Active and inactive are the calls of the source. No cut-off for these calls is given here.
# Legend:
# [1] = Tmax in mouse tumor implanted with mouse 4T1 cells at 10 mg/kg,iv measured upto 72 hrs; assay type: ADME, organism-based, Neoplasm
# [2] = Prodrug conversion in mouse tumor implanted with mouse 4T1 cells assessed as AUC (0-t) of docetaxel at 4 mg/kg,iv measured upto 72 hrs; assay type: ADME, organism-based, Neoplasm; set-up: time < 72 hrs, dose 4 mg/kg, route iv; details: in vivo
# [3] = Drug distribution in rat spleen at 4 mg/kg,iv measured by 0.25 hrs; assay type: ADME, organism-based; details: in vivo
# Outline: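 Rats received 4 mg/kg iv. Parent drug and released docetaxel were assayed in tissues and plasma from the first sampling at 0.25 h to 24 h. The lower limit of quantitation was 200 ng/g.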
# [4] = Drug concentration in plasma of rat assessed as docetaxel concentration at 2 to 8 mg/kg,iv measured upto 24 hrs; assay type: ADME, organism-based; details: in vivo, dose 2-8 mg/kg
# Outline: (§1)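 Rats were given a single iv injection at 2, 4 or 8 mg/kg. Plasma parent drug and released docetaxel were followed over time. Cmax, Tmax, AUC, MRT, t1/2, CL and Vss were reported for males, females and all animals combined.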
# [5] = Volume of distribution at steady state in Beagle dog at 1 mg/kg,iv measured upto 24 hrs; assay type: ADME, organism-based, Canis lupus familiaris; details: in vivo, read-out: Vdss
# [6] = Clearance in rat at 4 mg/kg,iv measured upto 24 hrs; assay type: ADME, organism-based; details: in vivo; outline: as §1
# [7] = Half life in female Beagle dog at 2 mg/kg,iv measured upto 24 hrs; assay type: ADME, organism-based, Canis lupus familiaris; details: in vivo
# [8] = Half life in male Beagle dog at 1 mg/kg,iv measured upto 24 hrs; assay type: ADME, organism-based, Canis lupus familiaris; details: in vivo
# [9] = Half life in rat at 2 mg/kg,iv measured upto 24 hrs; assay type: ADME, organism-based; details: in vivo
# [10] = MRT (0 to infinity) in Beagle dog at 2 mg/kg,iv measured upto 24 hrs; assay type: ADME, organism-based, Canis lupus familiaris; details: in vivo
# [11] = MRT (0 to infinity) in male Beagle dog at 1 mg/kg,iv measured upto 24 hrs; assay type: ADME, organism-based, Canis lupus familiaris; details: in vivo
# [12] = MRT (0 to infinity) in rat at 2 mg/kg,iv measured upto 24 hrs; assay type: ADME, organism-based; details: in vivo
# [13] = AUC (0-infinity) in Beagle dog at 2 mg/kg,iv measured upto 24 hrs; assay type: ADME, organism-based, Canis lupus familiaris; set-up: dose 2 mg/kg, time < 24 hrs, route iv; details: in vivo
# Outline: (§2)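 Single iv dose: rats 2, 4 or 8 mg/kg by intravenous injection; Beagle dogs 1, 2 or 4 mg/kg by intravenous infusion. Plasma concentration–time data were analysed by sex and pooled. Reported parameters: Cmax, Tmax, AUC0−t, AUC0−∞, MRT0−∞, t1/2, CL, Vss, given as mean ± SD.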
# [14] = AUC (0-t) in rat at 4 mg/kg,iv measured upto 24 hrs; assay type: ADME, organism-based; set-up: time < 24 hrs, dose 4 mg/kg, route iv; details: in vivo; outline: as §2
# [15] = Tmax in male rat at 4 mg/kg,iv measured upto 24 hrs; assay type: ADME, organism-based; details: in vivo
# [16] = Cmax in male rat at 4 mg/kg,iv measured upto 24 hrs; assay type: ADME, organism-based; set-up: time < 24 hrs, dose 4 mg/kg, route iv; details: in vivo; outline: as §1
# [17] = Cmax in male rat at 8 mg/kg,iv measured upto 24 hrs; assay type: ADME, organism-based; set-up: time < 24 hrs, dose 8 mg/kg, route iv; details: in vivo; outline: as §1
# [18] = Cmax in female Beagle dog at 2 mg/kg,iv measured upto 24 hrs; assay type: ADME, organism-based, Canis lupus familiaris; set-up: dose 2 mg/kg, time < 24 hrs, route iv; details: in vivo
# Outline: (§3)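 Beagle dogs were given a single iv infusion at 1, 2 or 4 mg/kg. Plasma parent drug and released docetaxel were followed over time. Cmax, Tmax, AUC, MRT, t1/2, CL and Vss were reported by sex and for all dogs combined.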
# [19] = Cmax in male Beagle dog at 4 mg/kg,iv measured upto 24 hrs; assay type: ADME, organism-based, Canis lupus familiaris; set-up: time < 24 hrs, dose 4 mg/kg, route iv; details: in vivo; outline: as §3
# Cytochrome P450 2D6 = Cytochrome P450 2D6 (Homo sapiens, UniProt P10635); test: Inhibition of CYP2D6 in human liver microsomes using probe substrate at 0.1 to 100 uM in presence of NADPH; assay type: ADME, Microsome; details: dose 0.1-100 µM
# Sequence of Cytochrome P450 2D6 (P10635 whole entry): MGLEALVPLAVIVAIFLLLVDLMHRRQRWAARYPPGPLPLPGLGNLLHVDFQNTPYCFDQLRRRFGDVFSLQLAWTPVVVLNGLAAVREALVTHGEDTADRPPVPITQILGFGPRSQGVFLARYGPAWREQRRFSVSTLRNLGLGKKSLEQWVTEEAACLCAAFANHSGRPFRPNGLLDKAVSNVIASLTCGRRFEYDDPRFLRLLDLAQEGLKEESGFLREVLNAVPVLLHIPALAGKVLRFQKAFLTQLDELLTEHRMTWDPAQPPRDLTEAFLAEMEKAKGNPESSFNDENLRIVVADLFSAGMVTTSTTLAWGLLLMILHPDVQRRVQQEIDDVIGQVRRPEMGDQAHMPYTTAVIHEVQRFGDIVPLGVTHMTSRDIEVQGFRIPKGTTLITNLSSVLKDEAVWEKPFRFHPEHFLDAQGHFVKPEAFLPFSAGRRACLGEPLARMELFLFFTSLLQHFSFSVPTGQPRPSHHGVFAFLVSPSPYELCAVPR
# [20] = Drug metabolism in monkey hepatocytes assessed as MDA-205 metabolite formation at 20 uM incubated for 180 mins; assay type: ADME, cell-based, Macaca mulatta, Hepatocyte; details: rhesus monkey, 3 h
# [21] = Drug metabolism in human hepatocytes assessed as MDA-205 metabolite formation at 20 uM incubated for 180 mins; assay type: ADME, cell-based, Hepatocyte; details: 3 h
# [22] = Stability in rat plasma assessed as compound remaining at 1 uM incubated for 6 hrs; assay type: ADME, cell-free
# MDA-MB-231 = test: Antiproliferative activity against human MDA-MB-231 cells assessed inhibition of cell growth incubated for 72 hrs by SRB assay; assay type: functional, cell-based; details: MDA-MB-231, 72 h
# A549 = test: Antiproliferative activity against human A549 cells assessed inhibition of cell growth incubated for 72 hrs by SRB assay; assay type: functional, cell-based; details: A549, 72 h
# NCI-H23 = test: Antiproliferative activity against human NCI-H23 cells assessed inhibition of cell growth incubated for 72 hrs by SRB assay; assay type: functional, cell-based; details: NCI-H23, 72 h
# 4T1 [23] = test: Antitumor activity against mouse 4T1 cells implanted in BALB/c mouse assessed as decrease in serum MMP9 level at 10 mg/kg,iv administrated once per week for 4 weeks by ELISA; assay type: functional, organism-based
# Outline: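 4T1 fat-pad model in BALB/c mice, iv 5–20 mg/kg once weekly for 4 weeks, with vehicle and naive groups; serum MMP9, TIMP-1, IL-6 and S100A9 measured by mouse ELISA kits.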
# 4T1 [24] = test: Antitumor activity against mouse 4T1 cells implanted in BALB/c mouse assessed as decrease in lung MMP9 expression level at 5 to 20 mg/kg,iv administrated once per week for 4 weeks by western blot assay; assay type: functional, organism-based; details: dose 5-20 mg/kg
# Outline: (§4)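 4T1 fat-pad model in BALB/c mice, iv once weekly for 4 weeks; MMP9, MMP2 and NOD1 in spleen, lung and tumour by western blot, β-actin loading control; bands averaged over five mice per group, representative of two independent experiments.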
# 4T1 [25] = test: Antitumor activity against mouse 4T1 cells implanted in BALB/c mouse assessed as increase in spleen NOD1 expression level at 5 to 20 mg/kg,iv administrated once per week for 4 weeks by western blot assay; assay type: functional, organism-based; details: dose 5-20 mg/kg; outline: as §4
# 4T1 [26] = test: Antitumor activity against mouse 4T1 cells implanted in BALB/c mouse assessed as increase in lung NOD1 expression level at 5 to 20 mg/kg,iv administrated once per week for 4 weeks by western blot assay; assay type: functional, organism-based; details: dose 5-20 mg/kg; outline: as §4
# 4T1 [27] = test: Antitumor activity against mouse 4T1 cells implanted in BALB/c mouse assessed as decrease in tumor MMP9 expression level at 5 to 20 mg/kg,iv administrated once per week for 4 weeks by western blot assay; assay type: functional, organism-based; details: dose 5-20 mg/kg; outline: as §4
# 4T1 [28] = test: Antitumor activity against mouse 4T1 cells implanted in BALB/c mouse assessed as decrease in PROK2 mRNA expression in lung at 20 mg/kg,iv administrated qd for 2 days by qRT-PCR analysis; assay type: functional, organism-based; details: time 2.0 day
# Outline: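 Day 19 after 4T1 implantation, mice randomised into five groups; iv vehicle or 20 mg/kg plus ip C12-iE-DAP (50 μg/mouse) and MDP (100 μg/mouse) once daily for 2 days; killed after 48 h; lung mRNA for MMP8, MMP9, PROK2, S100A8, S100A9 and IL-1β by qPCR; mean ± SEM.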
# [29] = Tmax in mouse tumor implanted with mouse 4T1 cells at 5.7 mg/kg,iv measured upto 72 hrs; assay type: ADME, organism-based, Neoplasm
# 4T1 [30] = test: Antitumor activity against mouse 4T1 cells xenografted with BALB/c mouse assessed as decrease in lung metastasis at 5.7 mg/kg,iv administrated once per week for 4 weeks; assay type: functional, organism-based
# Outline: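 4T1 cells injected into mammary fat pads of BALB/c mice. Dosing iv once per week for 4 weeks, saline vehicle; single-agent arms were given alone or with the peptide component (5b or 6). Endpoints were body weight, tumour volume, tumour weight, lung metastatic nodule count and lung metastasis score. Mean ± SEM, n = 10; ANOVA and Student's t test.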
compound,measurement,setting,value
CC(=O)O[C@@]12CO[C@@H]1C[C@H](O)[C@@]1(C)C(=O)[C@H](O)C3=C(C)[C@@H](OC(=O)[C@H](OC(=O)CCC(=O)NCCCC[C@H](NC(=O)CC[C@@H](NC(=O)[C@H](C)NC(=O)/C=C/c4ccc(F)cc4Cl)C(N)=O)C(=O)O)[C@@H](NC(=O)OC(C)(C)C)c4ccccc4)C[C@@](O)([C@@H](OC(=O)c4ccccc4)[C@H]21)C3(C)C,Tmax,[1],15 min
same,AUCt,[2],81 µM·h
same,Drug uptake,[3],Active
same,Drug uptake,[4],0.79%
same,Vd,[5],0.169 L/kg
same,clearance,[6],4.21 mL/min/kg
same,half-life,[7],30.9 min
same,half-life,[8],13.6 min
same,half-life,[9],7.8 min
same,MRT inf,[10],14.2 min
same,MRT inf,[11],12.1 min
same,MRT inf,[12],11.3 min
same,AUC(0-inf),[13],5950 ng·h/mL
same,AUC(0-t) at 24 h,[14],16900 ng·h/mL
same,Tmax,[15],4.98 min
same,Cmax,[16],37900 ng/mL
same,Cmax,[17],61900 ng/mL
same,Cmax,[18],14700 ng/mL
same,Cmax,[19],29600 ng/mL
same,inhibition (INH),Cytochrome P450 2D6,Not Active
same,Drug metabolism,[20],Metabolite_Detected
same,Drug metabolism,[21],Metabolite_Detected
same,Stability,[22],Stable
same,IC50,MDA-MB-231,16.3 nM
same,IC50,A549,16.3 nM
same,IC50,NCI-H23,16.3 nM
same,Activity,4T1 [23],Active
same,Activity,4T1 [24],Active
same,Activity,4T1 [25],Active
same,Activity,4T1 [26],Active
same,Activity,4T1 [27],inactive
same,Activity,4T1 [28],Active
CC(=O)O[C@@]12CO[C@@H]1C[C@H](O)[C@@]1(C)C(=O)[C@H](O)C3=C(C)[C@@H](OC(=O)[C@H](O)[C@@H](NC(=O)OC(C)(C)C)c4ccccc4)C[C@@](O)([C@@H](OC(=O)c4ccccc4)[C@H]21)C3(C)C [DOCETAXEL ANHYDROUS],Tmax,[29],30 min
same,Activity,4T1 [30],Active
